Assay outcomes deposited in PubChem BioAssay by several laboratories.
Ins promoter up – MIN6 insulin promoter up-regulation | MIN6 insulin promoter-GFP reporter, high-content imaging; stronger effect = higher value | z-score at 5 µM | 190,000 tested, 0.3% active | AID 1625;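 active = z-score above 3 at 5 µM with at least 500 cells counted in the well; inconclusive = wells under 500 cells, flagged as cytotoxic or low count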
Cl transport mod – modulators of human KCC2 chloride dependent transport | Q9H2X9 | KCC2 cells, thallium flux FluoZin-2 fluorescence | B-score of Tl+ flux slope (higher = more flux/activation; lower = inhibition) at 10 µM | 190,000 tested, 2.2% active;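 active = thallium flux slope and its plate-corrected score both differing from the plate sample mean at a set confidence after two filtering rounds, in either direction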;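 note: slope of fluorescence scaled to starting intensity during 10 to 20 s after thallium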
Autophagy HCS – autophagy modulation, high-content screen | MEF GFP-LC3 puncta imaging; test concentration mostly 10 µM | calls only at 10 µM (by protocol) | 190,000 tested, 0.98% active | AID 463193;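 active = percentage of spot-positive cells more than 3 SD above its plate mean, without a fluorescence outlier flag or 80% toxicity; inconclusive = no clear call, values can overlap the other calls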
Rad51 HR inh – Rad51 (human) homologous recombination inhibition; Q06609; hRad51 DNA strand exchange, fluorescence dequenching; 200,000 tested, 0.085% active; AID 1385; inhibition, % at 10 µM;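 active = inhibition above 40% at the single screening dose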
Target sequence (Q06609 whole entry, looked up): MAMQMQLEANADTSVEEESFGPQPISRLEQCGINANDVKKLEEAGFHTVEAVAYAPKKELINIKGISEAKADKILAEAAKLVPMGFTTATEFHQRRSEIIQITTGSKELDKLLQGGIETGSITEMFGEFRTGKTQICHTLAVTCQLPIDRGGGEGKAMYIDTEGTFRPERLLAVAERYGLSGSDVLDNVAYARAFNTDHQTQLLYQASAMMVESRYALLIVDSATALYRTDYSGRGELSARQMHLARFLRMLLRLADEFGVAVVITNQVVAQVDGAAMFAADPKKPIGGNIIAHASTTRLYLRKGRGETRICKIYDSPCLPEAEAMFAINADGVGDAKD
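Assay system: Human Rad51 nucleoprotein filaments preassembled on unlabelled ssDNA | Reagent: Donor/quencher-labelled 47-bp dsDNA substrate | Doses: One concentration, 10 µM final | Times: 37 °C 15-min filament assembly, 30-min compound preincubation, 15-min exchange | Technique: Fluorescein emission 520 nm, excitation 485 nm | Benchmarks: Plate control and blank wells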
SKKanGAS inh – inhibitors of SKKanGAS S. pyogenes growth in kanamycin (SK-promoter or general growth effect). BacTiter-Glo, 6 h. inhibition, % at 7.5 µM. 300,000 tested, 1.3% active. AID 1662;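 active = mean replicate score, as percent of positive control median, at least 50; inconclusive = mean below 50 but one replicate at or above 50; inactive = mean and every replicate below 50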;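 note: strain carries kanamycin resistance gene driven by streptokinase promoter and grows in 40 µg/ml kanamycin; loss of luminescence reflects streptokinase promoter inhibition or plain growth inhibition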
WT yeast gro inh – growth inhibition of WT yeast, mitochondrial fusion screen | 190,000 tested, 2.1% active | AID 1362 | mitochondrial fusion phenotypic screen, WT strain | inhibition, % at 10 µM; in the data active = inhibition above about 58%; tested in S. cerevisiae
KCC2 sec1 – KCC2 (human) modulation, secondary assay | normalised thallium flux (F/F0 slope) at 10 µM | shares compounds with Cl transport mod | 3,700 tested, 15% active | HEK293-KCC2, thallium flux, FluoZin2 fluorescence; stronger effect = higher value;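 active = thallium flux slope above the same plate's solvent-only control mean plus 3 SD; inconclusive = the two replicate wells disagree; inactive = no significant difference from solvent-only control wells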
KCC2 bumet counter – thallium flux despite bumetanide block in KCC2 cells, secondary assay 3 | shares compounds with Cl transport mod | HEK293-KCC2 + bumetanide/ouabain, thallium flux FluoZin2; stronger effect = higher value | normalized thallium flux at 10 µM | 3,700 tested, 49% active | AID 1714;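 active = thallium entry rate above the same plate's blocked-transporter control wells by more than 3 SD; inconclusive = the two repeat wells disagree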;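 note: raw slope of fluorescence over initial fluorescence between 10 and 20 s after thallium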
KCC2 sec2 – confirmation of human KCC2 transport modulators; shares compounds with Cl transport mod; 3,700 tested, 23% active; HEK293-KCC2, thallium flux FluoZin2 fluorescence; actives lie on both sides; F/F0 rise rate, 10–20 s post-thallium; normalized thallium flux at 10 µM;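 active = thallium flux slope more than 3 SD above or below the plate's solvent-only control mean, mostly below; inconclusive = the two repeat wells disagreed; inactive = no significant shift from solvent-only controls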
HEK counter1 – counter-screen for KCC2 modulators: effect in parental HEK293 cells; 3,700 tested, 46% active; thallium flux rate (normalised fluorescence) at 10 µM; thallium flux FluoZin2, ouabain; baseline-ratio fluorescence slope, 10–20 s after thallium; AID 1716; shares compounds with Cl transport mod;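 active = thallium flux rate significantly above the same plate's solvent-only control wells, beyond their mean plus 3 SD; inconclusive = the two replicate wells gave conflicting results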
KCC2 ouabain – KCC2 (human) modulation, ouabain retest | shares compounds with Cl transport mod | HEK293-KCC2, thallium flux FluoZin2 fluorescence; bidirectional: low = inhibitor, high = activator | raw Tl+ flux slope (below DMSO = inhibition, above = activation) at 10 µM | 3,700 tested, 48% active | AID 1717;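 active = thallium flux slope beyond 3 SD from same-plate DMSO control mean in most replicates, usually higher, sometimes lower; inconclusive = repeat tests gave conflicting results; inactive = no significant difference from controls in most replicates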;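 note: slope of initial-normalized fluorescence between seconds 10 and 20 after thallium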
HEK counter2 – counter-screen for KCC2 modulators: effect in parental HEK293 cells. shares compounds with Cl transport mod. thallium flux slope at 10 µM. thallium flux FluoZin-2 fluorescence slope. AID 1718. 3,700 tested, 33% active;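 active = thallium flux slope above the same plate's solvent-control mean plus 3 SD in both duplicate wells; inconclusive = duplicate wells that disagreed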;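 note: run without ouabain in cells lacking the KCC2 cotransporter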
Numbers stand for hits; - = inactive; ? = inconclusive; . = not tested or not shown. An excerpt weighted towards active compounds, which were near 4.2% of everything screened.

SMILES	Ins promoter up	Cl transport mod	Autophagy HCS	Rad51 HR inh	SKKanGAS inh	WT yeast gro inh	KCC2 sec1	KCC2 bumet counter	KCC2 sec2	HEK counter1	KCC2 ouabain	HEK counter2
O=C(c1ccc(Oc2ccccc2)cc1)C1CCCN(C(=O)c2cnccn2)C1 (centres undefined)	-	-	.	.	-	.	.	.	.	.	.	.
O=C(/C=C/c1cccs1)Nc1cccc(NC(=O)/C=C/c2cccs2)n1	-	-	-	-	-	-	.	.	.	.	.	.
CC(/C=C1\SC(=S)N(CCCC(=O)Nc2ccc(C(=O)O)c(O)c2)C1=O)=C\c1ccccc1	-	-4.7	-	-	100	-	-	-	-	-	0.014	-
Cc1nc(N2CCc3ccccc3C2)[nH]c(=O)c1Cc1ccccc1	-	-	-	-	-	-	.	.	.	.	.	.
Cc1cccc2sc(N(CCCN(C)C)C(=O)c3nc4ccccc4s3)nc12	-	-	-	-	-	-	.	.	.	.	.	.
Fc1ccccc1/C=N/n1cc(-c2ccccc2)[nH]c1=S	-	75	.	-	-	.	0.026	0.12	-	0.053	0.067	0.017
CC1=CC(C)(C)N(C(=O)c2ccccc2)c2ccccc21	-	.	-	-	-	-	.	.	.	.	.	.
Cc1cc(NC(=O)CSc2ccc(-c3ccccc3)nn2)no1	-	-7.45	-	-	-	-	-	-	0.0243	?	0.013	-
O=C(CCS(=O)(=O)c1ccc(F)cc1)Nc1nc(-c2ccncc2)cs1	.	.	.	.	-	.	.	.	.	.	.	.
O=C(C1CCN(S(=O)(=O)c2cccc3cccnc23)CC1)N1CCN(c2ccc(Cl)cc2)CC1	-	-3.7	.	-	-	-	-	?	-	-	-	-
N#Cc1c2n(c3c(=O)[nH]cnc13)CCCC2	-	-	-	-	-	-	.	.	.	.	.	.
Cc1ccc(-c2n[nH]c(=O)c3ccccc23)cc1S(=O)(=O)NCCN1CCOCC1	-	-	-	-	-	-	-	0.00869	-	0.00878	-	?
Cc1ccc(C(=O)Nc2nc(=O)n(C(=O)c3ccccc3Cl)s2)cc1	-	-7.24	-	-	-	-	-	?	0.0238	-	0.0124	-
Fc1ccc(OCc2nc(-c3ccc(Br)o3)no2)c(F)c1	-	.	-	-	-	-	-	-	-	-	0.015	-
Cc1cccc(N(C(=O)c2snc(C(N)=O)c2N)C(C(=O)NCC2CCCO2)c2ccc3ncccc3c2)c1 (centres undefined)	.	.	.	.	-	.	.	.	.	.	.	.
CCSC1=N/C(=C/c2ccsc2)C(=O)N1c1ccccc1	-	-4.7	-	-	-	-	-	-	-	-	-	-
Cc1ccc(C(=O)N/C(=C\c2cn(C)c3ccccc23)C(=O)NCCN2CCOCC2)cc1	.	.	.	.	-	.	.	.	.	.	.	.
Cn1c(-c2ccccc2)c(CCO)c2ccccc21	.	-	-	-	-	-	.	.	.	.	.	.
CC(C)(C)NC(=O)C(c1cccs1)N(CC1CCCO1)C(=O)c1ccc(-c2ccccc2)[nH]1 (centres undefined)	-	-6.6	-	-	-	-	-	-	0.022	-	0.01	-
COC(=O)c1ccc(NC(=O)CSC2=NC(=O)C(c3ccccc3)C(=O)N2)cc1 (centres undefined)	-	9.2	-	-	-	-	-	?	-	-	-	?
CC(=O)NCC(=O)N1CCCC(C(=O)c2ccc(-c3ccccc3)c(F)c2)C1 (centres undefined)	-	.	-	-	-	-	.	.	.	.	.	.
c1cc2c3c(cccc3c1)C(N1CCN(C3=Nc4cccc5cccc3c45)CC1)=N2	.	-	-	.	.	.	.	.	.	.	.	.
COCCNC(=S)N/N=C(\C)c1ccc(Cl)s1	-	32.5	.	-	-	.	0.0142	0.06	-	0.0196	0.0391	0.012
O=C(O)c1ccc(NC2=C(Cl)C(=O)c3ccccc3C2=O)cc1	.	-6.5	.	-	-	.	-	0.0094	-	-	0.017	-
COc1ccccc1N1CCN(C2CCCN(C(=O)CCn3cncn3)C2)CC1 (centres undefined)	.	.	.	.	-	.	.	.	.	.	.	.
SMILES	Ins promoter up	Cl transport mod	Autophagy HCS	Rad51 HR inh	SKKanGAS inh	WT yeast gro inh	KCC2 sec1	KCC2 bumet counter	KCC2 sec2	HEK counter1	KCC2 ouabain	HEK counter2
CCC(C)(C)n1nnnc1C(c1ccc(O)c(OC)c1)N1CCN(c2nc3ccccc3s2)CC1 (centres undefined)	-	-4.3	-	-	.	-	-	-	0.023	-	0.016	-
CCOC(=O)c1nc(C)nc(Sc2n[nH]c(-c3cc(C(F)(F)F)cc(C(F)(F)F)c3)n2)c1C	-	-3.6	.	-	-	.	-	-	-	?	0.017	-
COc1ccc(-c2cc(CCCC(=O)NCCc3ccccc3)no2)cc1	-	-4.3	.	-	-	.	-	-	?	-	0.016	-
COC(=O)CC1C(=O)NCCN1C(=O)CSc1nc2ccccc2c(=O)n1CC(C)C (centres undefined)	-	21.9	-	-	-	-	-	0.0351	0.04	0.0324	0.0375	0.0265
CCc1cc(=S)n2c([nH]c3ccccc32)c1C#N	-	-	-	-	-	-	.	.	.	.	.	.
Cn1c(-c2sc3cc(C(F)(F)F)cnc3c2-c2ccccn2)n[nH]c1=S	-	-	-	.	-	-	.	.	.	.	.	.
CCOc1ccc(NC(=O)Nc2c(C)n(C)n(-c3ccccc3)c2=O)cc1	.	.	.	.	-	.	.	.	.	.	.	.
COC(=O)c1ccccc1NC(=O)c1cc2sccc2n1C	-	8.3	-	-	-	-	-	-	-	-	-	-
Cc1ccc(S(=O)(=O)N2CC(C)N(C(=O)N3CCOCC3)C2C)cc1 (centres undefined)	.	.	.	.	-	.	.	.	.	.	.	.
Cc1cccc(NC(=S)N/N=C/c2cccn2Cc2ccc(F)cc2)c1	-	6.3	-	-	-	-	-	0.0088	?	-	-	-
O=C(C1CCCN(S(=O)(=O)c2cccc3nonc23)C1)N1CCC(Cc2ccccc2)CC1 (centres undefined)	-	.	-	-	-	-	-	?	0.024	-	?	-
c1ccc(-c2nc(N3CCOCC3)c3ccccc3n2)nc1	-	-	-	-	-	-	.	.	.	.	.	.
